Sampled rows, rich in hits. Any-hit rate of the full collection: about 2.5%.
HGIII-sPLA2 inh = Inhibits HGIII-sPLA2 liposome hydrolysis, primary screen | Q9NZ20 | QFRET BODIPY PC-A2 liposome hydrolysis, fluorescence | inhibition, % at 12.2 µM | hit rate 0.56% among 370,000 | AID 743126;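 active = inhibition above mean plus 3 SD of compounds lying within the high and low control bounds, cut at about 19% in these data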;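 also: 0% = median of test compound wells and 100% = no enzyme DMSO wells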
Target sequence (Q9NZ20 whole entry, looked up): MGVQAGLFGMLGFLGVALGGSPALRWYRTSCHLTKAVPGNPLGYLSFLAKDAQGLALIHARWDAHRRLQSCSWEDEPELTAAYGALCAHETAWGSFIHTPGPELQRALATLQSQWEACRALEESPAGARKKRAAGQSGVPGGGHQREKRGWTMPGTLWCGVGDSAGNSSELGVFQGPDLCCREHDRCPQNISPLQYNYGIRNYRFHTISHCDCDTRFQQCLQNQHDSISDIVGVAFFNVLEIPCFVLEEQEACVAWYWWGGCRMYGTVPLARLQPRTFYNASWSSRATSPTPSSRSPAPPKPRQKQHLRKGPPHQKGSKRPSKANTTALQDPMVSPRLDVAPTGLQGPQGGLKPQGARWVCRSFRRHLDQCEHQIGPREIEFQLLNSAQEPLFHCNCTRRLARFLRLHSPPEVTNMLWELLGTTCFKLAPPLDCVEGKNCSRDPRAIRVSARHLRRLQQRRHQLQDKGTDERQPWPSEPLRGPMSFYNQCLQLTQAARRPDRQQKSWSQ
A1 inh = inhibitors of the anti-apoptotic protein A1, read as caspase activation; MEF A1-2A-BIM cells, Caspase-Glo 3/7 luminescence, 3 h; percent of clofoctol response, vehicle zero; caspase activation, % (concentration not given with the values); AID 2462; hit rate 0.066% among 330,000;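 active = over half of replicate activation scores above 10%, or exactly half above 10 with the replicate mean above 10; inconclusive = replicate mean below 10 yet half the replicates above 10; inactive = over half of replicates below 10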
Granule exo inh = lytic granule exocytosis inhibition; inhibition, % at 10 µM; hit rate 0.66% among 360,000; TALL-104 LAMP-1 surface exposure, flow cytometry; cells stimulated with thapsigargin and PMA; AID 651702;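 active = inhibition above about 55%, limit read from the data; inconclusive = no clear call, values can overlap the other calls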
MC4R antagonist = human MC4R antagonism in cAMP assay | MC4R-expressing cells, MTII-stimulated cAMP, LANCE TR-FRET | P32245 | inhibition, % at 6.5 µM | hit rate 0.48% among 360,000 | AID 540295;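 active = inhibition above its plate's cutoff, the mean of tested wells on that plate plus 3 SD, cut at about 29% in these data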;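 also: 0% = Melanotan II alone and 100% = Melanotan II plus saturating MCL0020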
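System – human MC4R-expressing U2OS cells · Also added – Melanotan II · Dosing – one concentration, 6.5 µM nominal · Timing – 30-min compound, 1-h challenge, 1-h detection, room temperature · Measured by – Eu-cAMP/anti-cAMP TR-FRET, emission 671 nm · Replicates – singlicate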
NTR1 ag = activates human neurotensin receptor 1; NTR1-U2OS beta-arrestin-GFP spot imaging, agonist mode; activation, % at 20 µM; hit rate 0.17% among 330,000; AID 493036;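 active = activation at or above 40% of the spot to cytoplasm intensity ratio, with at least 20 cells analyzed; inconclusive = wells under 20 cells, flagged as cytotoxic or low count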;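 also: 0% = DMSO without peptide and 100% = 100 nM NTR1 peptide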
MC4R barr agon = agonists of human melanocortin 4 receptor (MC4R) beta-arrestin; U2OS MC4R beta-arrestin complementation, luminescence; percent of melanotan II response, DMSO zero; hit rate 0.98% among 360,000; activation, % at 8.9 µM;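 active = activation above a per-plate cutoff, the mean activation of sample wells on that plate plus 3 SD, cut at about 8% in these data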
* = called active by the depositor.

For CC(=O)c1ccc([C@H](O)[C@H](C)C(=O)N(C)c2ccccc2)cc1 the results were HGIII-sPLA2 inh 6.3.
N#Cc1ccc(-c2ccc(OCC(=O)NCCc3ccccc3)cc2)cc1 was read as HGIII-sPLA2 inh -0.3, A1 inh -0.5, Granule exo inh -2.9, MC4R antagonist 1.7, NTR1 ag 5.6 and MC4R barr agon 9.1*.
O=C(CSc1ccc(-c2cccnc2)nn1)Nc1ccccc1F was read as HGIII-sPLA2 inh 2.0, A1 inh 0.0, Granule exo inh 2.8, MC4R antagonist -2.2, NTR1 ag 1.4 and MC4R barr agon 2.4.
Screening Cc1ccc(SC/C(O)=C(\C#N)c2nc3ccccc3n2C)cc1 returned HGIII-sPLA2 inh -1.6, A1 inh -1.3, Granule exo inh -3.6, MC4R antagonist 6.7, NTR1 ag 5.3 and MC4R barr agon 8.3*.
`Cc1nc(NC(=O)c2ccco2)sc1-c1csc(Nc2ccc(Cl)cc2Cl)n1` gave HGIII-sPLA2 inh -9.1, A1 inh -2.7, Granule exo inh -5.3, MC4R antagonist 27.1, NTR1 ag 6.4 and MC4R barr agon 8.5*.
Cc1cccc(N2CC(C(=O)Nc3ccccc3N3CCOCC3)CC2=O)c1C (stereo not given) was read as HGIII-sPLA2 inh 1.1, A1 inh -1.3, Granule exo inh -1.6, MC4R antagonist 5.6, NTR1 ag -1.8 and MC4R barr agon -1.6.
Screening Cc1ccccc1Oc1nc2c(C)cccn2c(=O)c1/C=C(\C#N)C(=O)NC1CCS(=O)(=O)C1 (stereo not given) returned HGIII-sPLA2 inh -2.1, A1 inh 0.4, Granule exo inh 82.1*, MC4R antagonist 2.1, NTR1 ag 3.0 and MC4R barr agon 1.2.
`COc1ccc(-c2cc(C(=O)N=Nc3c(O)[nH]c4ccccc34)[nH]n2)cc1` gave HGIII-sPLA2 inh 0.6.
Screening CCN(CC(=O)NCc1ccc(F)cc1)C(=O)C1CC1C (stereo not given) returned HGIII-sPLA2 inh 3.3, A1 inh 0.2, Granule exo inh -6.8, MC4R antagonist 10.2, NTR1 ag 2.2 and MC4R barr agon -0.6.
`CC(C)c1cccc(-c2ccc3c(c2)S(=O)(=O)c2cccc(C(=O)NC4CCCC4)c2C3=O)c1` gave HGIII-sPLA2 inh 3.7, A1 inh 7.3*, Granule exo inh 5.8, MC4R antagonist 1.6, NTR1 ag -0.8 and MC4R barr agon -1.2.
Screening Cc1ccc2c(c1)N(C(=O)CCC(=O)N1CCCCC1)CCO2 returned HGIII-sPLA2 inh 3.3, A1 inh -0.3, Granule exo inh -1.5, MC4R antagonist 18.2, NTR1 ag -1.1 and MC4R barr agon 1.1.
For Cc1ccc(/C=C/C(=O)N2CC(C)CC(C)C2)o1 (stereo not given) the results were HGIII-sPLA2 inh 4.1, A1 inh 1.8, Granule exo inh 102.5*, MC4R antagonist 4.4, NTR1 ag 1.1 and MC4R barr agon -1.9.
Screening CCC(C)c1ccc(NC(=O)CSc2nnc(-c3cccc(C)c3)n2C)cc1 (stereo not given) returned HGIII-sPLA2 inh 0.8.
O=C1C=CC(=O)N1c1ccc(O)cc1 was read as HGIII-sPLA2 inh 8.4, A1 inh -0.5, Granule exo inh 7.1, MC4R antagonist -6.7, NTR1 ag 0.3 and MC4R barr agon -0.1.
CCCOc1ccc(C(=O)NNC(=S)NC(=O)c2ccccc2)cc1 was read as HGIII-sPLA2 inh 20.3*, A1 inh 0.8, Granule exo inh -19.3, MC4R antagonist 2.8, NTR1 ag 9.1 and MC4R barr agon -4.9.
Screening CCOc1cc(C)c(S(=O)(=O)Nc2ccc(F)cc2)cc1C returned HGIII-sPLA2 inh -30.5, A1 inh -0.2, Granule exo inh 3.6, MC4R antagonist 19.6, NTR1 ag 4.7 and MC4R barr agon 15.7*.
O=C(COC(=O)/C=C/c1ccccc1Cl)NC(=O)Cc1ccccc1 was read as HGIII-sPLA2 inh -2.9, A1 inh 0.8, Granule exo inh -6.7, MC4R antagonist -3.7, NTR1 ag 0.5 and MC4R barr agon -0.6.
`CCCC(=O)OC[C@H]1CN(C2CCCC2)S(=O)(=O)c2c(F)cccc2O1` gave HGIII-sPLA2 inh 3.2.
`CCOC(=O)CCS(=O)(=O)c1nc(-c2ccccc2)cc(C(F)(F)F)n1` gave A1 inh 9.7*, Granule exo inh 88.1*, MC4R antagonist 16.4, NTR1 ag -0.5 and MC4R barr agon -2.7.
For O=C(NCCNS(=O)(=O)c1cccc(C(F)(F)F)c1)c1cc(OCC(F)(F)F)ccc1OCC(F)(F)F the results were HGIII-sPLA2 inh 3.3, A1 inh 0.1, Granule exo inh -2.0, MC4R antagonist 3.1, NTR1 ag -0.7 and MC4R barr agon 28.2*.
For CCOc1ccc(-c2csc(NNC3=NCCCCC3)n2)cc1 the results were HGIII-sPLA2 inh 0.4, A1 inh 0.2, Granule exo inh 55.9*, MC4R antagonist -4.4, NTR1 ag 3.0 and MC4R barr agon -3.1.
CCCCCc1c(-c2ccc(Cl)cc2)ncn1CCc1ccccc1OC was read as HGIII-sPLA2 inh -11.1 and Granule exo inh 19.6.
For O=C(COc1ccccc1)N[C@@H]1c2ccccc2CC[C@@H]1OCc1ccccc1 the results were HGIII-sPLA2 inh 8.6, Granule exo inh -1.4, MC4R antagonist 16.9, NTR1 ag 5.3 and MC4R barr agon 8.4*.
COC(=O)[C@]12C[C@H](CC(=O)N3CCN(C(=O)C4CC4)CC3)C(=O)N(Cc3ccc4c(c3)OCO4)C1=C[C@H](COCc1ccccc1)O[C@@H]2C was read as HGIII-sPLA2 inh 2.9.
`O=C(NCCc1ccc(Cl)cc1)C1CCCN(S(=O)(=O)N2CCCCCC2)C1` (stereo not given) gave HGIII-sPLA2 inh -3.5, A1 inh 4.4, Granule exo inh -3.9, MC4R antagonist 3.1, NTR1 ag 1.8 and MC4R barr agon -1.6.
For O=C(c1ccc(Cl)cc1)c1cnc(Nc2ccccc2Cl)s1 the results were HGIII-sPLA2 inh -5.8, A1 inh -2.0, Granule exo inh -1.7, MC4R antagonist 7.3, NTR1 ag 4.0 and MC4R barr agon 9.9*.
CCC(=O)N1Cc2cc(C(=O)NCC(F)(F)F)nc(-c3cccc(-c4cncnc4)c3)c2[C@@H]1CCO was read as HGIII-sPLA2 inh 8.2 and Granule exo inh -7.6.
`Cc1cc(-n2c(SCC(=O)Nc3ccc(Br)cc3)nc3n[nH]c(C)c3c2=N)ccc1Cl` gave HGIII-sPLA2 inh -0.5, A1 inh 2.2, Granule exo inh 0.6, MC4R antagonist 16.1, NTR1 ag 8.4 and MC4R barr agon 19.0*.
Cc1cccc(C)c1NC(=O)c1cccc(COc2cc(Cl)ccc2Cl)c1 was read as HGIII-sPLA2 inh 4.0, A1 inh -0.2, Granule exo inh -3.3, MC4R antagonist -4.2, NTR1 ag 0.8 and MC4R barr agon 12.5*.
Screening Cc1cc(Oc2ccc(Br)cc2)nc(SCC(=O)c2ccccc2)n1 returned HGIII-sPLA2 inh -38.2, A1 inh 1.4, Granule exo inh 3.6, MC4R antagonist 4.6, NTR1 ag 11.3 and MC4R barr agon 8.6*.

Screening data (PubChem)
